Measured values published in ChEMBL document CHEMBL1165908, “Novel benzimidazole-pyrimidine conjugates as potent antitumor agents” (Eur J Med Chem, 2010).
Counter-ions that a name gives are not always drawn.

Columns and labels:
[1] = test system: KB; experiment: Cytotoxicity against human KB cells after 3 days by MTT assay; format: functional, cell-based; conditions: 72 h
In short: (§1)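 Cells grown in RPMI 1640 with 10% fetal calf serum, plated at 2 × 10^4 cells, held 12 h at 37 °C in 5% CO2, then exposed to test sample for 3 days at 37 °C. MTT added for 4 h, formazan dissolved in DMSO, absorbance read at 570 nm. IC50 taken as 50% growth inhibition relative to untreated control; each experiment run at least 3 times.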

[2] = test system: GOTO; experiment: Cytotoxicity against human GOTO cells after 3 days by MTT assay; format: functional, cell-based; conditions: 72 h; in short: as §1
[3] = test system: SK-MEL-28; experiment: Cytotoxicity against human SK-MEL-28 cells after 3 days by MTT assay; format: functional, cell-based; conditions: SK-MEL-28, 72 h; in short: as §1
[4] = test system: G-361; experiment: Cytotoxicity against human G361 cells after 3 days by MTT assay; format: functional, cell-based; conditions: G-361, 72 h; in short: as §1
[5] = test system: NCI-H460; experiment: Cytotoxicity against human NCI-H460 cells after 3 days by MTT assay; format: functional, cell-based; conditions: NCI-H460, 72 h; in short: as §1
[6] = test system: HL-60; experiment: Cytotoxicity against human HL60 cells after 3 days by MTT assay; format: functional, cell-based; conditions: HL-60, 72 h
[7] = test system: NB1; experiment: Cytotoxicity against human NB-1 cells after 3 days by MTT assay; format: functional, cell-based; conditions: NB1, 72 h; in short: as §1
[8] = test system: U-937; experiment: Cytotoxicity against human U937 cells after 3 days by MTT assay; format: functional, cell-based; conditions: U-937, 72 h; in short: as §1
[9] = test system: SK-OV-3; experiment: Cytotoxicity against human SKOV3 cells after 3 days by MTT assay; format: functional, cell-based; conditions: SK-OV-3, 72 h; in short: as §1
[10] = Toxicity in ip dosed mouse assessed as mortality after 24 hrs; format: organism-based; conditions: in vivo
In short: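 Lorke two-phase design in mice, single intraperitoneal dose per group. Phase 1: three groups of three animals, each group one dose, observed 24 h for mortality and general behaviour. Phase 2: 3–4 groups of one mouse, doses chosen from phase 1 findings, observed 24 h. LD50 taken as geometric mean of lowest lethal dose and highest non-lethal dose; reported in mg/kg.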

[11] = test system: SF-268; experiment: Cytotoxicity against human SF268 cells after 3 days by MTT assay; format: functional, cell-based; conditions: SF-268, 72 h; in short: as §1
[12] = test system: K562; experiment: Cytotoxicity against human K562 cells after 3 days by MTT assay; format: functional, cell-based; conditions: K562, 72 h; in short: as §1
[13] = Cytotoxicity against human RKOp27 cells after 3 days by MTT assay; format: functional, cell-based; conditions: RKOp27, 72 h; in short: as §1

Structure (SMILES) | IC50 [1] [nM] | IC50 [2] [nM] | IC50 [3] [nM] | IC50 [4] [nM] | IC50 [5] [nM] | IC50 [6] [nM] | IC50 [7] [nM] | IC50 [8] [nM] | IC50 [9] [nM] | LD50 at 24 h [10] [mg/kg] | IC50 [11] [nM] | IC50 [12] [nM] | IC50 [13] [nM]
N#Cc1c(NC(N)=O)nc(SCc2nc3ccccc3[nH]2)nc1-c1ccccc1 | 9.6 | 11.3 | 4.8 | 2.55 | 14.7 | 2.9 | 7.35 | 3.37 | 6.75 | 347 | 3.37 | 4.54 | 2.5
Cc1ccc(S(=O)(=O)N2CCN(c3nc(SCc4nc5ccccc5[nH]4)nc(-c4ccccc4)c3C#N)CC2)cc1 | 3.28 | 4.38 | 4.38 | 4.38 | 22.7 | 4.23 | 6.75 | 4.1 | 4.54 | 345 | 7.81 | 11.3 | 2.5
N#Cc1c(-c2ccccc2)nc(SCc2nc3ccccc3[nH]2)nc1N1CCN(C(=O)c2ccc([N+](=O)[O-])cc2)CC1 | 7.35 | 5.81 | 2.77 | 2.4 | 4.46 | 2.9 | 13.2 | 5.2 | 8.62 | 327 | 5.81 | 4.38 | 7.81
CNc1nc(SCc2nc3ccccc3[nH]2)nc(-c2ccccc2)c1C#N | 2.7 | 3.28 | 2.87 | 12.5 | 3.2 | 6.57 | 4.46 | 19.2 | 3 | 302 | 3.2 | 13.2 | 3.7
N#Cc1c(NNC(N)=S)nc(SCc2nc3ccccc3[nH]2)nc1-c1ccccc1 | 3 | 2.55 | 3.2 | 3.96 | 3.37 | 4.54 | 5.81 | 3 | 3 | 345 | 3.37 | 8.9 | 3.2
N#Cc1c(Nc2nccs2)nc(SCc2nc3ccccc3[nH]2)nc1-c1ccccc1 | 14.7 | 5.1 | 8.9 | 11.9 | 3.37 | 11.9 | 3.2 | 3.8 | 5.81 | 349 | 2.55 | 14.7 | 3.2
N#Cc1c(Nc2ccccn2)nc(SCc2nc3ccccc3[nH]2)nc1-c1ccccc1 | 7.35 | 2.5 | 8.9 | 8.9 | 2.8 | 20 | 3.9 | 2.55 | 5.81 | 367 | 6.75 | 7 | 3.8
N#Cc1c(-c2ccccc2)nc(SCc2nc3ccccc3[nH]2)nc1N1CCN(S(=O)(=O)c2ccccc2[N+](=O)[O-])CC1 | 4.44 | 3 | 8.9 | 9.6 | 3.7 | 2.77 | 2.5 | 3.28 | 3.2 | 325 | 3 | 14.7 | 5.6
N#Cc1c(-c2ccccc2)nc(SCc2nc3ccccc3[nH]2)nc1N1CCN(S(=O)(=O)c2ccccc2)CC1 | 3 | 5.81 | 6.41 | 8.62 | 4.6 | 4.23 | 3.28 | 6.2 | 2.77 | 327 | 2.87 | 3 | 7.35
CN1CCN(c2nc(SCc3nc4ccccc4[nH]3)nc(-c3ccccc3)c2C#N)CC1 | 2.7 | 3.37 | 20 | 14.7 | 2.84 | 2.8 | 2.4 | 6.75 | 1600 | 384 | 6.9 | 2.4 | 5.4
N#Cc1c(Cl)nc(SCc2nc3ccccc3[nH]2)nc1-c1ccccc1 | 3.7 | 8.62 | 3.28 | 12.5 | 3.28 | 4.46 | 2.87 | 4.46 | 3.37 | 313 | 3.2 | 11.3 | 4.38
N#Cc1c(-c2ccccc2)nc(SCc2nc3ccccc3[nH]2)nc1N1CCNCC1 | 2.87 | 3.7 | 2.6 | 2.5 | 7.35 | 4 | 6.75 | 5.81 | 2.63 | 300 | 20000 | 4.38 | 5.81
N#Cc1c(NC(N)=S)nc(SCc2nc3ccccc3[nH]2)nc1-c1ccccc1 | 3.2 | 4.8 | 4.8 | 5.81 | 3.37 | 5.81 | 11.9 | 20 | 7.81 | 327 | 3.37 | 11.9 | 2.63
Cl.N=c1[nH]c(=S)[nH]c2nc(SCc3nc4ccccc4[nH]3)nc(-c3ccccc3)c12 | 7.3 | 11.9 | 3.37 | 3.37 | 3 | 6.75 | 3.28 | 2.8 | 3.5 | 389 | 3.5 | 14.7 | 2.5
N#Cc1c(O)nc(SCc2nc3ccccc3[nH]2)nc1-c1ccccc1 | 6.2 | 7.81 | 7.7 | 3.43 | 2.5 | 2.55 | 6.57 | 3.28 | 2.55 | 345 | 3.2 | 4.63 | 6.09
Cl.N=c1[nH]c(=O)[nH]c2nc(SCc3nc4ccccc4[nH]3)nc(-c3ccccc3)c12 | 2.5 | 8.9 | 8.9 | 3.2 | 2.84 | 3.1 | 11.3 | 2.87 | 3.2 | 346 | 2.84 | 14.7 | 2.7
CCNc1nc(SCc2nc3ccccc3[nH]2)nc(-c2ccccc2)c1C#N | 7.35 | 3.96 | 5.3 | 4.38 | 2.87 | 3.96 | 2.63 | 2.63 | 7.35 | 325 | 7.35 | 4.38 | 7.35
N#Cc1c(Nc2ccncc2)nc(SCc2nc3ccccc3[nH]2)nc1-c1ccccc1 | 3.2 | 2.55 | 4.46 | 2.55 | 2.77 | 2.77 | 6.75 | 7.35 | 4.46 | 316 | 2.4 | 10 | 5.81
N#Cc1c(NN)nc(SCc2nc3ccccc3[nH]2)nc1-c1ccccc1 | 2.55 | 2.68 | 3 | 14.7 | 2.6 | 11.9 | 5.4 | 3.9 | 2.7 | 344 | 2.77 | 14.7 | 2.55
N#Cc1c(-c2ccccc2)nc(SCc2nc3ccccc3[nH]2)nc1N1CCN(C(=O)c2ccccc2)CC1 | 3 | 8.62 | 8.9 | 2.4 | 3.2 | 6.75 | 7.35 | 2.68 | 4 | 327 | 2.8 | 3.4 | 2.55
ClCc1nc2ccccc2[nH]1 |  |  |  |  |  |  |  |  |  | 253 |  |  | 
CCCCCOC(=O)Nc1nc(=O)n([C@@H]2O[C@H](C)[C@@H](O)[C@H]2O)cc1F [CAPECITABINE] |  |  |  |  |  |  |  |  |  |  |  |  | 4330
Nc1ccn([C@@H]2O[C@H](CO)[C@@H](O)[C@@H]2O)c(=O)n1 [CYTARABINE] |  |  |  |  |  |  |  |  |  |  | 7680 |  | 
COc1cccc2c1C(=O)c1c(O)c3c(c(O)c1C2=O)C[C@@](O)(C(=O)CO)C[C@@H]3O[C@H]1C[C@H](N)[C@H](O)[C@H](C)O1 [DOXORUBICIN] |  |  |  |  |  |  |  |  | 4160 |  |  | 6.12 | 
O=c1[nH]cc(F)c(=O)[nH]1 [FLUOROURACIL] | 4460 |  |  |  |  |  |  |  |  |  |  |  | 
Nc1ccn([C@@H]2O[C@H](CO)[C@@H](O)C2(F)F)c(=O)n1 [GEMCITABINE HYDROCHLORIDE] |  |  |  |  | 2130 |  |  |  |  |  |  |  | 
